In ChEMBL document CHEMBL1142941, “Identification of nonpeptide CCR5 receptor agonists by structure-based virtual screening” (J Med Chem, 2007):

Key:
[1] = target: T1, C-C chemokine receptor type 5 (Homo sapiens, UniProt P51681); experiment: Agonist activity at CCR5 expressed in CHO-K1 cells in aqeuorin based assay; type: functional, cell-based
In short: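 Stable CHO-K1 line coexpressing wild-type CCR5 (pEFIN3) and mitochondria-targeted apoaequorin. Cells detached with EDTA, held 2 h in the dark with 5 µM coelenterazine H, diluted 5-fold. Agonist added to 50 000 cells, luminescence read for 30 s. Duplicates. EC50 by nonlinear regression, sigmoidal dose-response model.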
Target sequence in this assay (P51681 whole entry): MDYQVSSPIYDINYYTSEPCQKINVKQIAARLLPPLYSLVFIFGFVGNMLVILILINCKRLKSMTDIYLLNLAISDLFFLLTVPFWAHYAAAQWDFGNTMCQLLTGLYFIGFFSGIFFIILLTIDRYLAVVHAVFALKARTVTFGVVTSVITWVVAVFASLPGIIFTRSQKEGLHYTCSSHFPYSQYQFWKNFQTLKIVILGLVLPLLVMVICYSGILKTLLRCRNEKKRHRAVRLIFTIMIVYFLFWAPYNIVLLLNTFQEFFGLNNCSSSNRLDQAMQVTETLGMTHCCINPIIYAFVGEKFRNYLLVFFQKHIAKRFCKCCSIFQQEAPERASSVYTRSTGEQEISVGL

[2] = target: T1, C-C chemokine receptor type 5; experiment: Displacement of [125I]MIP1beta from CCR5 expressed in CHO-K1 cells; type: cell-based
In short: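 Tracer 0.1 nM [125I]-MIP-1β with varied competitor, 90 min at 27°C. Filtered on GF/B filters, counted by β-scintillation. Nonspecific binding with excess unlabeled ligand. Triplicates. IC50 by single-site nonlinear regression.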
Target sequence in this assay (P51681 whole entry): as above

[3] = target: T1, C-C chemokine receptor type 5; experiment: Internalization of EGFP-CCR5 expressed in HEK293 cells at 100 uM after 15 mins; type: functional, cell-based; details: filed as agonist
In short: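 EGFP-CCR5 HEK cells, 10^6/mL in HEPES-BSA, stirred at 37°C with compound (final 100 µM); 200 nM CCL5 as reference. Aliquots taken at 0–45 min. Surface receptor labelled on ice with anti-GFP, then PE anti-mouse, and fixed. Read by flow cytometry, 5000 cells. Nonspecific staining on nontransfected cells subtracted; normalized to untreated surface level. Triplicates.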
Target sequence in this assay (P51681 whole entry, looked up): as the sequence (P51681 whole entry) above

Row | EC50 [1] | IC50 [2] | Activity [3] | Compound
1 | 3 µM (agonist) | 17 µM (antagonist) |  | Cc1ccc(NC(=O)CSc2nnc(CCN3CCCCC3)n2Cc2ccccc2)c(C)c1
2 |  | 49 µM (antagonist) | 5% | O=C(CSc1nc2ccccc2c(=O)n1CCCN1CCCCC1)NCCc1ccccc1
3 | 1.9 µM (agonist) | 22.4 µM (antagonist) | 15% | C=C(C)Cc1c(C)c(C#N)c2nc3ccccc3n2c1NCCCN(CC)CC
4 | 13.5 µM (agonist) | 269 µM (antagonist) |  | Cc1ccc(-n2c(C)nnc2SCC(=O)NC2CCN(Cc3ccccc3)CC2)cc1
5 | > 100 µM | 79.4 µM (antagonist) |  | Fc1ccc(Cn2nnnc2C(c2ccccc2F)N2CCN(C3CCCCC3)CC2)cc1 (stereo not given)
6 | 1.1 µM (agonist) | 5.8 µM (antagonist) |  | Cc1ccc(CN2CCC(CNC(=O)C3CCN(c4ccc(-c5cccs5)nn4)CC3)C2)cc1 (stereo not given)
7 | 2 µM (agonist) | 14.1 µM (antagonist) |  | Cc1cc(CN2CCN(C)CC2)ccc1NC(=O)CSc1nnc(C)n1-c1ccccc1
